Activity calls are given as the source filed them. The rule behind the calls is not given here.
Legend:
[1] = Cytotoxicity against NQ01-deficient human MDA468 cells after 72 hrs; type: functional, cell-based; conditions: MDA-MB-468, 72 h
In short: (§1)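 Viability was read by CellTiter-Glo luminescent assay. Values are means of three independent determinations.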

NCI-H596 = experiment: Cytotoxicity against NQ01-deficient human NCI-H596 cells after 72 hrs; type: functional, cell-based; conditions: NCI-H596, 72 h; in short: as §1
MCF7 [2] = experiment: Cytotoxicity against human MCF7 cells after 72 hrs; type: functional, cell-based; conditions: MCF7, 72 h; in short: as §1
[3] = molecular target: T1, Heat shock protein HSP 90-alpha (Homo sapiens, UniProt P07900); experiment: Binding affinity to human recombinant Hsp90alpha N-terminal domain by isothermal titration calorimetry
SK-BR-3 [4] = experiment: Cytotoxicity against human SKBR3 cells after 72 hrs; type: functional, cell-based; conditions: SK-BR-3, 72 h; in short: as §1
HCT-116 = experiment: Cytotoxicity against human HCT116 cells after 72 hrs; type: functional, cell-based; conditions: HCT-116, 72 h; in short: as §1
SK-OV-3 = experiment: Cytotoxicity against human SKOV3 cells after 72 hrs; type: functional, cell-based; conditions: SK-OV-3, 72 h; in short: as §1
Mus musculus [5] = experiment: Inhibition of HSP90 in human COLO205 tumor bearing nu/nu mouse assessed as induction of HSP70 expression at 30 mg/kg, […] after 24 hrs by ELISA; type: functional, organism-based; parameters: dose 30 mg/kg
In short: (§2)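 COLO205 xenograft mice were given a single dose. Tumors were harvested 4 or 24 h later and tumor lysates assayed by ELISA for Hsp70 or ErbB2 protein levels. Vehicle-dosed mice served as comparison.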

Mus musculus [6] = experiment: Toxicity in human COLO205 tumor bearing nu/nu mouse assessed as body weight change at 30 mg/kg, iv administered once daily for 5 days with 2 day interval for total 13 doses; type: organism-based; parameters: dose 30 mg/kg, route intravenous; conditions: in vivo
COLO 205 [7] = experiment: Antitumor activity against human COLO205 tumor bearing mouse assessed as reduction of tumor volume at 15 mg/kg, iv once daily for 5 days with 2 day interval for total 13 doses; type: functional, organism-based; parameters: dose 15 mg/kg
In short: (§3)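 COLO205 tumor-bearing mice received iv doses of vehicle or test agent (15, 30 or 90 mg/kg) daily for 5 days, then a 2-day holiday, for 13 doses in total. Groups had 10 mice each. Tumor growth was followed over the dosing period and compared with vehicle.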

Mus musculus [8] = experiment: Inhibition of HSP90 in human COLO205 tumor bearing nu/nu mouse assessed as induction of HSP70 expression at 30 mg/kg, […] after 4 hrs by ELISA; type: functional, organism-based; parameters: dose 30 mg/kg; in short: as §2
Mus musculus [9] = experiment: Inhibition of HSP90 in human COLO205 tumor bearing nu/nu mouse assessed as reduction of ErbB2 protein level at 30 mg/kg, […] after 4 hrs by ELISA; type: functional, organism-based; parameters: dose 30 mg/kg; in short: as §2
Mus musculus [10] = experiment: Inhibition of HSP90 in human COLO205 tumor bearing nu/nu mouse assessed as reduction of ErbB2 protein level at 30 mg/kg, iv after 24 hrs by ELISA
[11] = molecular target: T1, Heat shock protein HSP 90-alpha; experiment: Binding affinity to human recombinant Hsp90alpha N-terminal domain by scintillation proximity assay
COLO 205 [12] = experiment: Antitumor activity against human COLO205 tumor bearing mouse assessed as reduction of tumor volume at 30 mg/kg, iv administered once daily for 5 days with 2 day interval for total 13 doses; type: functional, organism-based; parameters: dose 30 mg/kg; in short: as §3
COLO 205 [13] = experiment: Antitumor activity against human COLO205 tumor bearing mouse assessed as reduction of tumor volume dosed intravenously once daily for 5 days with 2 day interval for total 13 doses; type: functional, organism-based; in short: as §3
Mus musculus [14] = experiment: Toxicity in human COLO205 tumor bearing nu/nu mouse assessed as body weight change at 15 mg/kg, iv administered once daily for 5 days with 2 day interval for total 13 doses; type: organism-based; parameters: dose 15 mg/kg, route intravenous; conditions: in vivo
MCF7 [15] = experiment: Cytotoxicity against human MCF7 cells after 72 hrs in presence of NQO1 inhibitor dicoumarol; type: functional, cell-based; conditions: MCF7, 72 h; in short: as §1
COLO 205 [16] = experiment: Antitumor activity against human COLO205 tumor bearing mouse assessed as reduction of tumor volume at 90 mg/kg, iv administered once daily for 5 days with 2 day interval for total 13 doses; type: functional, organism-based; parameters: dose 90 mg/kg; in short: as §3
SK-BR-3 [17] = experiment: Cytotoxicity against human SKBR3 cells after 72 hrs in presence of NQO1 inhibitor dicoumarol; type: functional, cell-based; conditions: SK-BR-3, 72 h; in short: as §1

| Compound | IC50 [1] [µM] | IC50 (NCI-H596) [µM] | IC50 (MCF7 [2]) [µM] | Kd [3] [µM] | IC50 (SK-BR-3 [4]) [µM] | IC50 (HCT-116) [µM] | IC50 (SK-OV-3) [µM] | Activity (Mus musculus [5]) | Activity (Mus musculus [6]) | Activity (COLO 205 [7]) | Activity (Mus musculus [8]) | Activity (Mus musculus [9]) | Activity (Mus musculus [10]) | Kd [11] [µM] | Activity (COLO 205 [12]) | Activity (COLO 205 [13]) | Activity (Mus musculus [14]) | IC50 (MCF7 [15]) [µM] | Activity (COLO 205 [16]) | IC50 (SK-BR-3 [17]) [µM] |
| --- | --- | --- | --- | --- | --- | --- | --- | --- | --- | --- | --- | --- | --- | --- | --- | --- | --- | --- | --- | --- |
| CO[C@H]1C[C@H](C)Cc2cccc(c2)NC(=O)/C(C)=C/CC[C@H](OC)[C@@H](OC(N)=O)/C(C)=C/[C@H](C)[C@H]1O | 0.19 | 0.39 | 0.139 | 0.0054 | 0.096 | 0.24 | 0.32 | – | – | – | – | – | – | – | – | – | – | – | – | – |
| CO[C@H]1C[C@H](C)Cc2cc(cc(Cl)c2O)NC(=O)/C(C)=C/CC[C@H](OC)[C@@H](OC(N)=O)/C(C)=C/[C@H](C)[C@H]1O | 0.089 | – | – | – | – | 0.12 | 0.141 | Active | Non-toxic | Active | Active | Active | Active | 0.05 | Active | Dose-dependent effect | Non-toxic | – | – | – |
| CO[C@H]1C[C@H](C)Cc2cc(ccc2O)NC(=O)/C(C)=C/CC[C@H](OC)[C@@H](OC(N)=O)/C(C)=C/[C@H](C)[C@H]1O | 0.42 | 1.2 | 0.61 | 0.0008 | 0.835 | 1.05 | – | – | – | – | – | – | – | – | – | – | – | – | – | – |
| C=CCNC1=C2C[C@@H](C)C[C@H](OC)[C@H](O)[C@@H](C)/C=C(\C)[C@H](OC(N)=O)[C@@H](OC)/C=C\C=C(/C)C(=O)NC(=CC1=O)C2=O [TANESPIMYCIN] | 1.5 | 1.6 | 0.058 | – | 0.044 | 0.202 | 0.24 | – | – | Active | – | – | – | – | – | – | – | 0.662 | Active | 0.41 |
| CO[C@H]1/C=C\C=C(/C)C(=O)NC2=CC(=O)C(NCCN(C)C)=C(C[C@@H](C)C[C@H](OC)[C@H](O)[C@@H](C)/C=C(\C)[C@@H]1OC(N)=O)C2=O [ALVESPIMYCIN] | 1.6 | 1.1 | 0.071 | – | 0.058 | 0.057 | 0.122 | – | – | – | – | – | – | – | – | – | – | 0.862 | – | 0.23 |
| CO[C@H]1/C=C\C=C(/C)C(=O)Nc2cc(Cl)c(O)c(c2O)C[C@@H](C)C[C@H](OC)[C@H](O)[C@@H](C)/C=C(\C)[C@@H]1OC(N)=O | 0.443 | 0.71 | 0.33 | – | 0.394 | 0.422 | 0.35 | – | – | – | – | – | – | – | – | – | – | – | – | – |
| CO[C@H]1/C=C\C=C(/C)C(=O)Nc2ccc(O)c(c2)C[C@@H](C)C[C@H](OC)[C@H](O)[C@@H](C)/C=C(\C)[C@@H]1OC(N)=O | 0.16 | 0.325 | – | 0.0025 | 0.083 | 0.179 | – | – | – | – | – | – | – | – | – | – | – | – | – | – |

Reference: ChEMBL document CHEMBL1152777, “Potent non-benzoquinone ansamycin heat shock protein 90 inhibitors from genetic engineering of Streptomyces hygroscopicus” (J Med Chem, 2009)
